Measured values from ChEMBL document CHEMBL1152770, “Inhibitors of hepatitis C virus polymerase: synthesis and biological characterization of unsymmetrical dialkyl-hydroxynaphthalenoyl-benzothiadiazines” (J Med Chem, 2009).

Tests used:
[1] = Oral bioavailability in rat at 5 mg/kg; assay type: ADME, organism-based; details: in vivo
In short: (§1)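 Vehicle DMSO:PEG400 (10:90, v/v). Dosing at 5 mg/kg in rat and monkey; dog 5 mg/kg or 2.5 mg/kg. Protein precipitation with acetonitrile, then LC-MS/MS in negative-ion MRM (m/z 516.2→437.0) against spiked standards with internal standard.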

[2] = Cmax in monkey at 5 mg/kg, po; assay type: ADME, organism-based, Macaca mulatta; design: dose 5 mg/kg, route oral; details: rhesus monkey, in vivo; in short: as §1
[3] = Drug level in rat liver at 5 mg/kg, po after 12 hrs; assay type: ADME, organism-based; design: dose 5 mg/kg, route oral; details: read-out: Drug uptake
In short: (§2)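 Rats dosed orally at 5 mg/kg, four groups, sacrificed at 6 and 12 h. Plasma and liver homogenate extracted by acetonitrile protein precipitation with internal standard and quantified by LC-MS (negative-ion MRM). Liver/plasma ratio taken from the two concentrations.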

Hepatitis C virus [4] = test: Antiviral activity against HCV 1a containing chimeric genotype 1a-H77/1b-con1 subgenom in human Huh7 cells assessed as reduction in viral RNA after 4 days by RT-PCR; details: subtype 1a, Huh-7, 96 h
[5] = Metabolic stability in dog hepatocytes assessed as intrinsic clearance; assay type: ADME, cell-based, Canis lupus familiaris, Liver, Hepatocyte
[6] = Tmax in monkey at 5 mg/kg, po; assay type: ADME, organism-based, Macaca mulatta; design: dose 5 mg/kg, route oral; details: rhesus monkey, in vivo
In short: (§3)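 Single oral gavage-type dose in DMSO:PEG400 (10:90, v/v). Heparinized plasma collected at 0.25, 0.5, 1, 2, 4, 6, 9, 12 and 24 h, with extra 3 and 15 h points in dog. Acetonitrile protein precipitation was followed by LC-MS in negative-ion MRM mode with an internal standard. Tmax was read from the plasma profile.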

[7] = Metabolic stability in monkey hepatocytes assessed as intrinsic clearance; assay type: ADME, cell-based, Macaca mulatta, Liver, Hepatocyte; details: rhesus monkey
[8] = Terminal phase volume of distribution in monkey at 5 mg/kg, iv; assay type: ADME, organism-based, Macaca mulatta; design: dose 5 mg/kg, route intravenous; details: rhesus monkey, in vivo, read-out: Vbeta
In short: (§4)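 Single intravenous dose. Heparinized plasma sampled at 0.1, 0.25, 0.5, 1, 2, 4, 6, 9, 12 and 24 h, plus 3 and 15 h in dog. Drug was isolated by acetonitrile protein precipitation and quantified by LC-MS in negative-ion MRM mode (m/z 516.2→437.0) against an internal standard. Concentrations came from unweighted linear regression of spiked standards.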

[9] = Aqueous solubility in 50 mM citrate buffer at pH 4; assay type: physicochemical
In short: (§5)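 Equilibrium solubility in PEG 400, in 50 mM citrate buffer pH 4 or in 50 mM phosphate buffer pH 7.4. Buffers brought to ionic strength 0.155 M with NaCl. Vials rotated at 25 °C for 4 days, final pH measured, then supernatant assayed by reverse-phase HPLC at 262 nm against a linear standard curve.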

[10] = Plasma clearance in dog at 2.5 mg/kg, iv; assay type: ADME, organism-based, Canis lupus familiaris; design: dose 2.5 mg/kg, route intravenous; in short: as §1
[11] = Metabolic stability in human liver microsomes assessed as intrinsic clearance; assay type: ADME, Microsome
[12] = Elimination half life in monkey at 5 mg/kg, po; assay type: ADME, organism-based, Macaca mulatta; design: dose 5 mg/kg, route oral; details: rhesus monkey, in vivo, read-out: beta t1/2 (converted); in short: as §1
[13] = Elimination half life in dog at 2.5 mg/kg, iv; assay type: ADME, organism-based, Canis lupus familiaris; design: dose 2.5 mg/kg, route intravenous; details: in vivo, read-out: beta t1/2 (converted); in short: as §1
[14] = Terminal phase volume of distribution in rat at 5 mg/kg, iv; assay type: ADME, organism-based; design: dose 5 mg/kg, route intravenous; details: in vivo, read-out: Vbeta; in short: as §4
[15] = Oral bioavailability in monkey at 5 mg/kg; assay type: ADME, organism-based, Macaca mulatta; details: rhesus monkey, in vivo; in short: as §1
[16] = Inhibition of HCV isolate H77 NS5B polymerase after 3 hrs by scintillation counting
[17] = Solubility in polyethylene glycol 400 at 25 deg C; assay type: physicochemical; in short: as §5
[18] = Elimination half life in rat at 5 mg/kg, iv; assay type: ADME, organism-based; design: dose 5 mg/kg, route intravenous; details: in vivo, read-out: beta t1/2 (converted); in short: as §1
[19] = Metabolic stability in monkey liver microsomes assessed as intrinsic clearance; assay type: ADME, Macaca mulatta, Microsome; details: rhesus monkey
[20] = Aqueous solubility in 50 mM phosphate buffer at pH 7.4; assay type: physicochemical; in short: as §5
[21] = AUC in monkey at 5 mg/kg, iv; assay type: ADME, organism-based, Macaca mulatta; design: dose 5 mg/kg, route intravenous; details: rhesus monkey, plasma; in short: as §1
[22] = AUC in rat at 5 mg/kg, iv; assay type: ADME, organism-based; design: dose 5 mg/kg, route intravenous; details: plasma; in short: as §1
[23] = Inhibition of HCV isolate BK NS5B polymerase after 3 hrs by scintillation counting
[24] = Tmax in rat at 5 mg/kg, po; assay type: ADME, organism-based; design: dose 5 mg/kg, route oral; details: in vivo; in short: as §3
[25] = Metabolic stability in rat liver microsomes assessed as intrinsic clearance; assay type: ADME, Microsome
[26] = Metabolic stability in dog liver microsomes assessed as intrinsic clearance; assay type: ADME, Canis lupus familiaris, Microsome
[27] = Tmax in dog at 2.5 mg/kg, po; assay type: ADME, organism-based, Canis lupus familiaris; design: dose 2.5 mg/kg, route oral; details: in vivo; in short: as §3
Hepatitis C virus [28] = test: Antiviral activity against HCV isolate Con1 in human Huh7 cells assessed as reduction in viral RNA after 4 days by RT-PCR; details: isolate Con1, Huh-7, 96 h
[29] = Cmax in rat at 5 mg/kg, po; assay type: ADME, organism-based; design: dose 5 mg/kg, route oral; details: in vivo; in short: as §1
[30] = Oral bioavailability in dog at 2.5 mg/kg; assay type: ADME, organism-based, Canis lupus familiaris; details: in vivo; in short: as §1
Hepatocyte [31] = test: Metabolic stability in rat hepatocytes assessed as intrinsic clearance; assay type: ADME, cell-based, Liver
[32] = Volume of distribution at steady state in monkey at 5 mg/kg, iv; assay type: ADME, organism-based, Macaca mulatta; design: dose 5 mg/kg, route intravenous; details: rhesus monkey, in vivo, read-out: Vdss; in short: as §4
[33] = Drug level in rat liver at 5 mg/kg, po after 6 hrs; assay type: ADME, organism-based; design: dose 5 mg/kg, route oral; details: read-out: Drug uptake; in short: as §2
[34] = AUC in dog at 2.5 mg/kg, po; assay type: ADME, organism-based, Canis lupus familiaris; design: dose 2.5 mg/kg, route oral; details: plasma; in short: as §1
[35] = Volume of distribution at steady state in dog at 2.5 mg/kg, iv; assay type: ADME, organism-based, Canis lupus familiaris; design: dose 2.5 mg/kg, route intravenous; details: in vivo, read-out: Vdss; in short: as §4
Hepatitis C virus [36] = test: Antiviral activity against HCV isolate Con1 assessed as reduction in viral RNA after 4 days by RT-PCR in presence of 40% human serum; details: isolate Con1, 96 h
[37] = Cmax in dog at 2.5 mg/kg, po; assay type: ADME, organism-based, Canis lupus familiaris; design: dose 2.5 mg/kg, route oral; details: in vivo; in short: as §1
Hepatitis C virus [38] = test: Ratio of EC50 for HCV isolate Con1 in presence of 40% human serum to EC50 for HCV isolate Con1; assay type: functional, Hepacivirus hominis
In short: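 Genotype 1b-con1 subgenomic replicon in Huh-7 cells. Four-day incubation with inhibitor in medium with 5% FBS, with or without 40% human serum. EC50 from the fall in HCV RNA copy number by real-time PCR. Ratio is EC50 with serum over EC50 without.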

[39] = AUC in monkey at 5 mg/kg, po; assay type: ADME, organism-based, Macaca mulatta; design: dose 5 mg/kg, route oral; details: rhesus monkey, plasma; in short: as §1
[40] = Plasma clearance in rat at 5 mg/kg, iv; assay type: ADME, organism-based; design: dose 5 mg/kg, route intravenous; in short: as §1
[41] = Terminal phase volume of distribution in dog at 2.5 mg/kg, iv; assay type: ADME, organism-based, Canis lupus familiaris; design: dose 2.5 mg/kg, route intravenous; details: in vivo, read-out: Vbeta; in short: as §1
[42] = AUC in rat at 5 mg/kg, po; assay type: ADME, organism-based; design: dose 5 mg/kg, route oral; details: plasma; in short: as §1
[43] = AUC in dog at 2.5 mg/kg, iv; assay type: ADME, organism-based, Canis lupus familiaris; design: dose 2.5 mg/kg, route intravenous; details: plasma; in short: as §1
[44] = Elimination half life in monkey at 5 mg/kg, iv; assay type: ADME, organism-based, Macaca mulatta; design: dose 5 mg/kg, route intravenous; details: rhesus monkey, in vivo, read-out: beta t1/2 (converted); in short: as §1
[45] = Elimination half life in dog at 2.5 mg/kg, po; assay type: ADME, organism-based, Canis lupus familiaris; design: dose 2.5 mg/kg, route oral; details: in vivo, read-out: beta t1/2 (converted); in short: as §1
[46] = Plasma clearance in monkey at 5 mg/kg, iv; assay type: ADME, organism-based, Macaca mulatta; design: dose 5 mg/kg, route intravenous; details: rhesus monkey; in short: as §1
[47] = n-Octanol-phosphate buffer distribution coefficient, log D at pH 7.4; assay type: physicochemical
In short: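 Compound was dissolved in n-octanol and mixed with 50 mM phosphate buffer, isotonic with NaCl, pH 7.4. The mixture was tumbled at 25 °C, 25 rpm, for 2-3 days, then centrifuged to split the phases. Each phase was assayed by reverse-phase HPLC (UV 262 nm) against a linear standard curve. D is the octanol/buffer concentration ratio.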

[48] = Cytotoxicity against human HuH7 cells by MTT assay; assay type: cell-based, Huh-7; details: read-out: TD50 (the source's name)
In short: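 Cytotoxicity in Huh-7 replicon cultures measured by MTT colorimetric assay after the four-day incubation.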

Hepatocyte [49] = test: Metabolic stability in human hepatocytes assessed as intrinsic clearance; assay type: ADME, cell-based, Liver
[50] = Volume of distribution at steady state in rat at 5 mg/kg, iv; assay type: ADME, organism-based; design: dose 5 mg/kg, route intravenous; details: in vivo, read-out: Vdss; in short: as §4
Hepatitis C virus [51] = test: Antiviral activity against HCV genotype 1 infected in human assessed as reduction in viral titer after 48 hrs; assay type: functional, Hepacivirus hominis

CC(C)(C)CC[C@@]1(C)C(=O)C(C2=NS(=O)(=O)c3cc(NS(C)(=O)=O)ccc3N2)=C([O-])c2ccccc21.[Na+]
bioavailability [1]: 77.3% | Cmax [2]: 480 ng/mL | concentration at 12 h [3]: 4190 ng/g | EC50 (Hepatitis C virus [4]): 4 nM | CL [5]: 0.5 µL/min/mg | Tmax [6]: 2.7 h | CL [7]: 3.5 µL/min/mg | Vd [8]: 1.77 L/kg | solubility [9]: < 0.2 µg/mL | clearance [10]: 0.333 mL/min/kg | microsomal CLint [11]: 23.6 µL/min/mg | half-life [12]: 2 h | half-life [13]: 12.3 h | Vd [14]: 2.39 L/kg | bioavailability [15]: 19% | IC50 [16]: 0.7 nM | solubility [17]: 150000 µg/mL | half-life [18]: 4.5 h | microsomal CLint [19]: 14.4 µL/min/mg | solubility [20]: 110 µg/mL | AUC [21]: 10200 ng·h/mL | AUC [22]: 14900 ng·h/mL | IC50 [23]: 0.6 nM | Tmax [24]: 9 h | microsomal CLint [25]: 8.7 µL/min/mg | microsomal CLint [26]: 2.4 µL/min/mg | Tmax [27]: 2.2 h | EC50 (Hepatitis C virus [28]): 2 nM | Cmax [29]: 890 ng/mL | bioavailability [30]: 100% | CL (Hepatocyte [31]): 1.6 µL/min/mg | Vd [32]: 0.77 L/kg | concentration at 6 h [33]: 21800 ng/g | AUC [34]: 121000 ng·h/mL | Vd [35]: 0.38 L/kg | EC50 (Hepatitis C virus [36]): 28 nM | Cmax [37]: 5700 ng/mL | Ratio EC50 (Hepatitis C virus [38]): 17 | AUC [39]: 1900 ng·h/mL | clearance [40]: 5.67 mL/min/kg | Vd [41]: 0.46 L/kg | AUC [42]: 11500 ng·h/mL | AUC [43]: 116000 ng·h/mL | half-life [44]: 2.1 h | half-life [45]: 14.8 h | clearance [46]: 9.33 mL/min/kg | logD [47]: 2.26 | CC50 [48]: 21700 nM | CL (Hepatocyte [49]): 2.7 µL/min/mg | Vd [50]: 2.22 L/kg

COc1ccc2c(O[C@@H]3C[C@H]4C(=O)N[C@]5(C(=O)O)C[C@H]5/C=C\CCCCC[C@H](NC(=O)OC5CCCC5)C(=O)N4C3)cc(-c3csc(NC(C)C)n3)nc2c1
EC50 (Hepatitis C virus [4]): 3 nM | EC50 (Hepatitis C virus [28]): 3 nM | Activity (Hepatitis C virus [51]): 2
